Test results reported in PMC12065538 (Drug Design, Development and Therapy, 2025).
Like-named read-outs stand apart in the source and are kept apart here.

Key:
[1] = cited from earlier work
[2] = Observed plasma concentrations of venetoclax concomitant with voriconazole; type: in vivo; conditions: human, oral, 100 mg
Summary of the method: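 Adults with hematologic malignancies received test compound 100 mg orally once daily plus an azole antifungal (400 mg bid day 1, then 200 mg bid; or 200 mg bid continued). Intensive set: EDTA blood 0–1 h predose and 2–24 h post-dose on day 5–11. Validation set: troughs 0–1 h predose, day 2–22. Plasma measured by LC-MS/MS in MRM mode with deuterated internal standards; calibration range 0.05–10.0 μg/mL.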

[3] = test system: plasma protein; conditions: regardless of concentration; ref prescribing information; cited from earlier work
[4] = venetoclax 100 mg with posaconazole

For `CC1(C)CCC(CN2CCN(c3ccc(C(=O)NS(=O)(=O)c4ccc(NCC5CCOCC5)c([N+](=O)[O-])c4)c(Oc4cnc5[nH]ccc5c4)c3)CC2)=C(c2ccc(Cl)cc2)C1` [venetoclax], the “reduction of apparent oral clearance (CL/F) by CYP3A inhibitors” value ([1]; PopPK studies, various patient populations and healthy subjects) is given as 82–86%, the CL/F ([1]; co-administered with posaconazole, patients with AML) is given as 1.1 to 1.4 L/h and the AUC24h ([1]; observed, venetoclax 70 mg with posaconazole, day 12, CV 54%) is given as 49100 ± 26500 ng·h/mL. For the same compound, the CL/F ([1]; other PopPK models with strong CYP3A inhibitors as covariates) was 2.2 to 3.6 L/h, the AUC24h ([1]; venetoclax 50 mg with posaconazole) was 47200 ± 27400 ng·h/mL and the “accumulation ratio (AUC24h day 14 to day 7)” value ([1]; venetoclax 70 mg with posaconazole 300 mg qd, range 1.0–2.9) was 1.3. For the same compound, the AUC24h [1, 4] was 76200 ± 13700 ng·h/mL, the “average AUC higher than venetoclax (400 mg) with caspofungin” value [1, 4] was 103% and the AUC24h ([1]; venetoclax 400 mg administered alone) was 32800 ± 16900 ng·h/mL. For the same compound, the “accumulation ratio (AUC24h day 14 to day 7)” value ([1]; venetoclax 400 mg alone, range 0.5–2.1) was 1.0, the CL/F ([1]; venetoclax alone) was 15.0 to 19.5 L/h and the “AUC increase versus venetoclax (400 mg) with caspofungin” value ([1]; venetoclax with voriconazole) was 77%. For the same compound, the “increase of AUC” value ([1]; with posaconazole) was 8.8 fold, the “increase of Cmax” value ([1]; with posaconazole) was 7.1 fold and the AUC [2] was 52400 ng·h/mL. For the same compound, the “fu (unbound fraction in plasma)” value [3] was less than 0.01.
